OX1R antag-1 – OX1R (HCRTR1) antagonists, primary screen, fluorescence, CHO/OX1R cells, Fluo-8 calcium, orexin A; Orexin/Hypocretin receptor type 1 (Homo sapiens), O43613; Fluo-8 calcium fluorescence; inhibition, % at 5 µM; hit rate 0.43% among 330,000;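 active means inhibition above its plate's threshold, mean inhibition of all tested compounds on the plate plus 3 SD, cut at about 37% in these data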
CHO parental Ca – ATP-evoked calcium signal inhibitors, parental CHO, primary screen, counter-screen for OX1R antagonist project, cell-based, fluorescence, Fluo-8 calcium dye; parental CHO-K1, ATP-induced calcium, Fluo-8 fluorescence; AID 463079, 2010; inhibition, % at 5.6 µM; hit rate 0.63% among 330,000;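 active means inhibition above that plate's mean sample inhibition plus 3 SD, cut at about 26% in these data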
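Test system: untransfected parental CHO cell line; also added: ATP stimulus; dosing: 5.6 µM, single dose; signal: calcium-sensitive Fluo-8 fluorescence; measure: percent inhibition of ATP-evoked calcium rise, normalized to controls; benchmarks: low control ATP plus DMSO, high control DMSO only; replication: one well per compound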
TAAR1 antagonist – human TAAR1 antagonists, primary screen, Fluo-8 calcium fluorescence, CHO RD-HGA16 cells. antagonist. inhibition, % at 3 µM. hit rate 1.5% among 360,000;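 active means inhibition above a per-plate cutoff, the mean inhibition of test compounds on that plate plus 3 SD, cut at about 49% in these data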
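Test system: RD-HGA16 CHO cells with stable hTAAR1 and Gα16 / Probe or stimulus: EC80 β-phenethylamine stimulus / Times: seeding 17-24 h prior, 75-min 37 °C, 30-min RT dye loading / Detection: Fluo-8 calcium-sensitive fluorescence / Read-out basis: % inhibition scaled between DMSO and EC80 PEA controls / Repeats: singlicate, one well per test compound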
NTR1 ag – agonists of human NTR1, primary screen, imaging, U2OS cells, beta-arrestin-GFP, high content; Neurotensin receptor type 1 (Homo sapiens), P30989; NTR1-U2OS beta-arrestin-GFP spot imaging, agonist mode; activation, % at 20 µM; hit rate 0.17% among 330,000; AID 493036, 2011;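 active means activation at or above 40% of the spot to cytoplasm intensity ratio, with at least 20 cells analyzed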
Target sequence (P30989 whole entry, looked up): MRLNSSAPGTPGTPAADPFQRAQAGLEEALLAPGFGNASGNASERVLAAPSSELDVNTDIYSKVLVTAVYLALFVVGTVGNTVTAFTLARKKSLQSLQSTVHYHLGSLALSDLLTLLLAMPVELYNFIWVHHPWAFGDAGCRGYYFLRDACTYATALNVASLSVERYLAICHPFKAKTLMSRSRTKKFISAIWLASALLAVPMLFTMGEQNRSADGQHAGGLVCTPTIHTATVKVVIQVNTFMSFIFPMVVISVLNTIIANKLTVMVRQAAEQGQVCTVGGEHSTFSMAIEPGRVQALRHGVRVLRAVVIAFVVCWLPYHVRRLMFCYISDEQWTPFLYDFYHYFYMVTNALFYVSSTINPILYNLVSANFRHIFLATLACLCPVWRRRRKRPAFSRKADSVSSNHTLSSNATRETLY
TAAR1 ag – human TAAR1 agonists, primary screen, Fluo-8 calcium fluorescence, CHO RD-HGA16 cells | vehicle wells 0%, saturating PEA agonist 100% | activation, % at 3 µM | hit rate 0.99% among 360,000 | AID 624467, 2012;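 active means activation above the mean activation of all test compounds in the run plus 3 SD, cut at about 38% in these data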
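Assay system: CHO-derived RD-HGA16 cells with stable Gα16 and human TAAR1; timing: 17-24 h seeding, 75 min 37 °C dye, 30 min RT; read-out: % activation from peak over basal fluorescence ratio, DMSO-to-PEA scaled; measured by: kinetic Fluo-8 calcium fluorescence; benchmarks: low control DMSO, high control PEA (EC100); doses: 3 µM single concentration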
OX1R antag-2 – antagonists of human orexin 1 receptor (OX1R). Orexin/Hypocretin receptor type 1 (Homo sapiens), O43613. OX1R-expressing cells, FRET antagonist read-out. inhibition, % at 6.6 µM. hit rate 1.8% among 330,000; in the data active means inhibition mostly above about 38%, no sharp cut-off; inactive means mostly below about 40%
Hits are given with their value; n = inactive; x = not tested or not shown. A selection: hits, their analogues and other compounds. The true share with any hit is near 4%.

SMILES | OX1R antag-1 | CHO parental Ca | TAAR1 antagonist | NTR1 ag | TAAR1 ag | OX1R antag-2
Cc1ccc(C)c(OCCC(=O)NCCc2ccc(F)cc2)c1 | n | n | n | n | n | n
CC(=O)c1cccc(NC(=O)c2cc(-c3ccncc3)nc3ccccc23)c1 | n | n | n | n | n | n
CC(=O)c1ccc(N2C(=O)CC(N3CCN(S(=O)(=O)c4ccc(C)c(C)c4)CC3)C2=O)cc1 (stereo not given) | n | n | n | n | n | n
CCN(c1ccccc1)S(=O)(=O)c1ccc(OC)c(NC(=O)CNCCc2ccccc2)c1 | n | n | 55.1 | n | n | n
Cc1ccc(C(=O)N(C)CC(=O)Nc2cccc(F)c2)cc1S(=O)(=O)N1CCCCC1 | n | n | n | n | n | n
CCOC(=O)C1=C(COC(=O)c2ccccc2OC)NC(=O)NC1C (stereo not given) | x | x | 49 | n | n | x
CCOc1ccc(CN(C)C(=O)NNC(=O)c2ccc(C)cc2)cc1OC | n | n | n | n | n | n
O=C(Nc1ccc(S(=O)(=O)N2CCCC2)cc1)c1ccc([N+](=O)[O-])o1 | n | n | x | n | x | 34
CCOC(=O)Cc1csc(SCC(=O)Nc2cc(Cl)ccc2Oc2ccccc2)n1 | 61.0 | 62.0 | 87.5 | n | n | n
CCOC(=O)Cn1nc(-c2ccccc2)c2cnc3ccc(C)cc3c21 | n | n | 49 | n | n | n
Cc1cc(C#N)c(C)c(SCc2[nH]nc3c2C(c2ccccc2)C(C#N)=C(N)O3)n1 (stereo not given) | n | n | n | n | n | n
Cc1ccc(-c2noc(CSc3nnnn3C3CCCCC3)n2)cc1 | n | 38 | n | n | n | n
NC(=O)c1cccc(-c2ccnc3c2CC(C(=O)NCc2cccc(Cl)c2)O3)c1 (stereo not given) | x | x | n | x | n | x
O=C(NC(=S)NNC(=O)c1ccccc1O)c1ccc([N+](=O)[O-])cc1 | n | n | n | n | 44.1 | n
COCCn1c(SCc2cccc([N+](=O)[O-])c2)nc2ccccc2c1=O | n | n | n | n | n | n
Cc1c(NC(=O)CCCN2C(=O)c3cccc4cccc(c34)C2=O)c(=O)n(-c2ccccc2)n1C | n | n | n | n | n | 42
CC1=C(C(=O)N2CCOCC2)CC(CC(=O)NCC2CCCCC2)C(=O)N1CCC1=CCCCC1 (stereo not given) | x | x | n | x | n | x
O=C(CCN1CCOCC1)NNC(=O)c1ccc([N+](=O)[O-])cc1[N+](=O)[O-] | n | n | n | n | n | 49
CCOC(=O)c1c(-c2ccccc2)oc2ccc(OCC(O)CNCCN(C)C)cc12 (stereo not given) | n | n | n | n | n | n
CC(=O)Nc1nc(COc2ccccc2)cs1 | n | n | n | n | n | n
COc1ccc(-c2noc(CCCCC(=O)N3CCN(c4cc(C)ccc4C)CC3)n2)cc1 | 75 | 74 | n | n | n | 38
COc1ccc(OC)c(NS(=O)(=O)c2ccc(Br)s2)c1 | n | 38 | x | n | x | n
COc1ccc(NC(=O)CN(C)C(=O)c2ccc3c(c2)CC(c2ccccc2)OC3=O)cc1 (stereo not given) | x | x | n | x | n | x
Cn1cc(C(=O)Nc2ccc(F)c(Cl)c2)cn1 | n | n | n | n | n | n
CCCCNC(=O)C[C@H]1C[C@@]2(C(=O)OC)C(=C[C@H](C3CCCC3)O[C@@H]2C)N(Cc2ccccc2)C1=O | x | x | n | x | n | x
SMILES | OX1R antag-1 | CHO parental Ca | TAAR1 antagonist | NTR1 ag | TAAR1 ag | OX1R antag-2
CCc1ccc(-c2cc(C(=O)Nc3c(C)n(C)n(-c4ccccc4)c3=O)c3ccccc3n2)s1 | n | n | x | n | x | n
CN(Cc1ccccc1)S(=O)(=O)c1ccc2c(c1)OCCO2 | n | n | n | n | n | n
N#C/C(=C/c1ccc(N2CCOCC2)o1)C(=O)Nc1ccccc1 | x | x | n | x | 56.1 | x
COc1ccccc1CCNC(=O)C(=O)NCC1OCCCN1S(=O)(=O)c1cc(C)ccc1C (stereo not given) | n | n | n | n | n | 66
CSc1nc2ccc(NC(=O)c3cccs3)cc2s1 | n | n | n | n | n | 37
Cc1nnc2nc(N)[nH]n2c1=O | x | x | n | x | n | x
Clc1ccc(SCCOCCN2CCc3ccccc3C2)cc1 | n | n | n | n | 38.0 | n
CCCCCCCCCCCCOC(=O)C[N+](C)(C)C | n | n | 49 | n | 38 | n
CC(C)NC(=O)C1CC=CCC1C(=O)O (stereo not given) | n | n | n | n | n | n
CC(=O)C(=Nc1ccccc1Cl)NNc1ccc(Cl)cc1 | n | n | n | n | n | 77
COc1ccc(Cn2nnc3c(=O)[nH]c(C4CCN(S(=O)(=O)c5ccc(C)cc5)CC4)nc32)cc1 | n | n | n | n | n | n
CCCCn1c(SCC(=O)NC2CC2)nc2ccccc2c1=O | n | n | n | n | n | n
Cc1ccccc1C(=O)Nc1ccc(-c2nc3ccc(C(=O)c4ccccc4)cc3[nH]2)cc1 | n | n | 103 | n | n | n
COc1ccc(/C=N/Nc2cn[nH]c(=O)c2Cl)cc1 | n | n | n | n | 41 | n
CCN(CC(=O)Nc1ccc(Br)cc1)C(=O)Cc1cccc(F)c1 | n | n | n | n | n | 49
CCOCCn1ccc2c(OCC(=O)Nc3cc(OC)ccc3OC)cccc2c1=O | n | n | n | n | n | n
O=Nc1c(O)n(Cc2ccc(Cl)c(Cl)c2)c2ccccc12 | n | 37.9 | n | n | n | n
CC(=O)Nc1cccc(-c2cc(NC(C)=O)c3ncc(-c4cccc(C(F)(F)F)c4)n3c2)c1 | x | x | 50 | x | n | x
COc1ccccc1C(=O)Nc1nnc(C)s1 | n | n | n | n | n | n
O=C(Nc1ccc(Oc2ccc(Cl)cc2)c(Cl)c1)c1cc(I)cc(I)c1O | n | n | n | n | n | 49
CSc1ccc(/C=C/C(=O)OCC(=O)NC2CC2)cc1 | n | n | n | n | n | n
CCOc1ccc(S(=O)(=O)N2CCCC(C(=O)N3CCN(c4ccccc4)CC3)C2)cc1 (stereo not given) | n | n | n | n | n | n
O=C1/C(=C/c2ccccc2)CCCc2ccccc21 | n | n | n | n | n | n
CN(C)c1nc(N)nc(CSc2ncc(Cl)cc2Cl)n1 | n | n | n | n | n | 38
O=C(NCCN1C(=O)S/C(=C\c2cccnc2)C1=O)C1CC(=O)N(Cc2ccco2)C1 (stereo not given) | n | n | n | n | n | n
COC(=O)[C@]12C[C@H](CC(=O)NCCCCc3ccccc3)C(=O)N(Cc3ccccc3)C1=C[C@H](C(C)(C)C)O[C@@H]2C | x | x | n | x | n | x
O=C(c1ccccc1Cl)N1N=C(c2cccs2)CC1c1cccc(O)c1 (stereo not given) | n | n | n | n | n | n
